Data published in ChEMBL document CHEMBL1138070, “Inhibitors of HCV NS5B polymerase: synthesis and structure-activity relationships of N-alkyl-4-hydroxyquinolon-3-yl-benzothiadiazine sulfamides” (Bioorg Med Chem Lett, 2006).

Columns and labels:
[1] = molecular target: T1, RNA-directed RNA polymerase (Hepacivirus hominis, UniProt O39930); test: Inhibition of HCV 1a NS5B RNA polymerase
[2] = molecular target: T1, RNA-directed RNA polymerase; test: Inhibition of HCV 1b NS5B RNA polymerase; set-up: species or system Hepatitis C virus subtype 1b
[3] = tested on: Hepatitis C virus; test: Inhibition of HCV 1b replication in presence of 5% fetal calf serum; format: functional, organism-based, Hepatitis C virus subtype 1b
Outline: (§1)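 Genotype 1b HCV replicon cell culture assay. The medium held 5% fetal calf serum […] and 40% human serum […]. EC50 is the mean of at least two independent determinations, standard deviation ±10%.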

[4] = tested on: Hepatitis C virus; test: Inhibition of HCV 1b replication in presence of 40% human serum; format: functional, organism-based, Hepatitis C virus subtype 1b; outline: as §1

T1 sequence (O39930 whole entry): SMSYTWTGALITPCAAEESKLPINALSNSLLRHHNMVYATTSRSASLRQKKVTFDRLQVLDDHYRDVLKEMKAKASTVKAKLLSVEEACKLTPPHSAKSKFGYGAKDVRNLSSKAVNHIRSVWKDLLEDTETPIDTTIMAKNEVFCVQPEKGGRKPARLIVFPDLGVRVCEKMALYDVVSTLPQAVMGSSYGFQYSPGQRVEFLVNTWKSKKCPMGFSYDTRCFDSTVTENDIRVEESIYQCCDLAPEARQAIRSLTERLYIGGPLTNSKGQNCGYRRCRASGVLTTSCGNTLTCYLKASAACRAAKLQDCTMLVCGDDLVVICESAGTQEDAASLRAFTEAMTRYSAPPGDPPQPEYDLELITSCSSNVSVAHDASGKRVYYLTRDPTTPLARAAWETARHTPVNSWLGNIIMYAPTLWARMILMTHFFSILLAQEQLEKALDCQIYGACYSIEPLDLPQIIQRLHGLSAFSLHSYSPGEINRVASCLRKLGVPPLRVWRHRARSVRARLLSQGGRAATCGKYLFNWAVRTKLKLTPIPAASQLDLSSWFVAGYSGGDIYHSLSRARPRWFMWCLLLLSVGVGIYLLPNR

| SMILES | IC50 [1] [nM] | other results |
| --- | --- | --- |
| CC(C)CCn1c(=O)c(C2=NS(=O)(=O)c3cc(NS(=O)(=O)Nc4cccc(C(=O)NCC(N)=O)c4)ccc3N2)c(O)c2cccnc21 | 43 |  |
| COCCOC(=O)NS(=O)(=O)Nc1ccc2c(c1)S(=O)(=O)NC(c1c(O)c3cccnc3n(CCC(C)C)c1=O)=N2 | 87 |  |
| CC(C)CCn1c(=O)c(C2=NS(=O)(=O)c3cc(NS(=O)(=O)N(C)C(=O)OCc4ccccc4)ccc3N2)c(O)c2cccnc21 | 121 |  |
| C#CCOC(=O)NS(=O)(=O)Nc1ccc2c(c1)S(=O)(=O)N=C(c1c(O)c3cccnc3n(CCC(C)C)c1=O)N2 | 72 |  |
| C=CCOC(=O)NS(=O)(=O)Nc1ccc2c(c1)S(=O)(=O)N=C(c1c(O)c3cccnc3n(CCC(C)C)c1=O)N2 | 88 |  |
| CC(C)CCn1c(=O)c(C2=Nc3ccc(NS(=O)(=O)NC(=O)OCCCl)cc3S(=O)(=O)N2)c(O)c2cccnc21 | 189 |  |
| CC(C)CCn1c(=O)c(C2=Nc3ccc(NS(=O)(=O)NC(=O)OCCC#N)cc3S(=O)(=O)N2)c(O)c2cccnc21 | 35 | IC50 [2]: 6.7 nM; EC50 [3]: 98 nM |
| CC(C)CCn1c(=O)c(C2=Nc3ccc(NS(=O)(=O)NC(=O)OCc4ccccc4)cc3S(=O)(=O)N2)c(O)c2cccnc21 | 58 |  |
| CC(C)CCn1c(=O)c(C2=Nc3ccc(NS(=O)(=O)NC4CCNCC4)cc3S(=O)(=O)N2)c(O)c2cccnc21 | 32 |  |
| CC(C)CCn1c(=O)c(C2=Nc3ccc(NS(=O)(=O)NN4CCCC4)cc3S(=O)(=O)N2)c(O)c2cccnc21 | 27 |  |
| CC(C)CCn1c(=O)c(C2=Nc3ccc(NS(=O)(=O)NCCO)cc3S(=O)(=O)N2)c(O)c2cccnc21 | 107 |  |
| COC(=O)c1ccccc1NS(=O)(=O)Nc1ccc2c(c1)S(=O)(=O)NC(c1c(O)c3cccnc3n(CCC(C)C)c1=O)=N2 | 129 |  |
| COC(=O)c1ccc(NS(=O)(=O)Nc2ccc3c(c2)S(=O)(=O)N=C(c2c(O)c4cccnc4n(CCC(C)C)c2=O)N3)cc1 | 48 |  |
| CNC(=O)c1ccc(NS(=O)(=O)Nc2ccc3c(c2)S(=O)(=O)N=C(c2c(O)c4cccnc4n(CCC(C)C)c2=O)N3)cc1 | 43 |  |
| COC(=O)NS(=O)(=O)Nc1ccc2c(c1)S(=O)(=O)N=C(c1c(O)c3cccnc3n(CCC(C)C)c1=O)N2 | 63 |  |
| CC(C)CCn1c(=O)c(C2=Nc3ccc(NS(=O)(=O)NC(=O)OCC(=O)O)cc3S(=O)(=O)N2)c(O)c2cccnc21 | 50 |  |
| CC(C)CCn1c(=O)c(C2=NS(=O)(=O)c3cc(NS(=O)(=O)Nc4cccc(C(N)=O)c4)ccc3N2)c(O)c2cccnc21 | 43 |  |
| CC(C)CCn1c(=O)c(C2=Nc3ccc(NS(=O)(=O)NC4CCCC4)cc3S(=O)(=O)N2)c(O)c2cccnc21 | 39 |  |
| CCOC(=O)COC(=O)NS(=O)(=O)Nc1ccc2c(c1)S(=O)(=O)NC(c1c(O)c3cccnc3n(CCC(C)C)c1=O)=N2 | 61 |  |
| CC(C)CCn1c(=O)c(C2=Nc3ccc(NS(=O)(=O)NC(=O)OCCOCc4ccccc4)cc3S(=O)(=O)N2)c(O)c2cccnc21 | 96 |  |
| CC(C)CCn1c(=O)c(C2=Nc3ccc(NS(=O)(=O)Nc4cccc(C(=O)O)c4)cc3S(=O)(=O)N2)c(O)c2cccnc21 | 115 |  |
| CC(C)CCn1c(=O)c(C2=Nc3ccc(NS(=O)(=O)Nc4ccccc4)cc3S(=O)(=O)N2)c(O)c2cccnc21 | 41 |  |
| CC(C)CCn1c(=O)c(C2=Nc3ccc(NS(=O)(=O)NC4CCCCC4)cc3S(=O)(=O)N2)c(O)c2cccnc21 | 67 |  |
| COc1ccccc1CNS(=O)(=O)Nc1ccc2c(c1)S(=O)(=O)NC(c1c(O)c3cccnc3n(CCC(C)C)c1=O)=N2 | 57 |  |
| CCOC(=O)c1cccc(NS(=O)(=O)Nc2ccc3c(c2)S(=O)(=O)NC(c2c(O)c4cccnc4n(CCC(C)C)c2=O)=N3)c1 | 132 |  |

The next compounds have a lower IC50 [1] than those just listed; values first:

| IC50 [1] [nM] | SMILES | other results |
| --- | --- | --- |
| 21 | CC(C)CCn1c(=O)c(C2=Nc3ccc(NS(=O)(=O)NC(=O)OCCN)cc3S(=O)(=O)N2)c(O)c2cccnc21 |  |
| 20 | CC(C)CCn1c(=O)c(C2=Nc3ccc(NS(=O)(=O)NCCC(N)=O)cc3S(=O)(=O)N2)c(O)c2cccnc21 |  |
| 20 | CC(C)CCn1c(=O)c(C2=NS(=O)(=O)c3cc(NS(=O)(=O)Nc4ccc(C(=O)O)cc4)ccc3N2)c(O)c2cccnc21 |  |
| 18 | CC(C)CCn1c(=O)c(C2=Nc3ccc(NS(=O)(=O)Nc4ccc(C(N)=O)cc4)cc3S(=O)(=O)N2)c(O)c2cccnc21 |  |
| 18 | CC(C)CCn1c(=O)c(C2=Nc3ccc(NS(=O)(=O)NCCc4ccccc4)cc3S(=O)(=O)N2)c(O)c2cccnc21 | IC50 [2]: 37 nM; EC50 [3]: 1270 nM |
| 15 | COc1cccc(CNS(=O)(=O)Nc2ccc3c(c2)S(=O)(=O)NC(c2c(O)c4cccnc4n(CCC(C)C)c2=O)=N3)c1 |  |
| 14 | CNS(=O)(=O)Nc1ccc2c(c1)S(=O)(=O)NC(c1c(O)c3cccnc3n(CCC(C)C)c1=O)=N2 |  |
| 13 | CC(C)CCn1c(=O)c(C2=Nc3ccc(NS(=O)(=O)NCc4cccc([N+](=O)[O-])c4)cc3S(=O)(=O)N2)c(O)c2cccnc21 |  |
| 10 | CC(C)CCn1c(=O)c(C2=Nc3ccc(NS(=O)(=O)NCCN)cc3S(=O)(=O)N2)c(O)c2cccnc21 |  |
| 10 | COc1ccc(CNS(=O)(=O)Nc2ccc3c(c2)S(=O)(=O)N=C(c2c(O)c4cccnc4n(CCC(C)C)c2=O)N3)cc1 |  |
| 9 | CC(C)CCn1c(=O)c(C2=NS(=O)(=O)c3cc(NS(N)(=O)=O)ccc3N2)c(O)c2cccnc21 | IC50 [2]: 2.8 nM; EC50 [3]: 17 nM |
| 8.7 | CNS(=O)(=O)Nc1ccc2c(c1)S(=O)(=O)NC(c1c(O)c3ccccc3n(NC3CCC3)c1=O)=N2 | EC50 [4]: 420 nM; EC50 [3]: 11 nM |
| 5.5 | CC(C)CCn1c(=O)c(C2=NS(=O)(=O)c3cc(NS(=O)(=O)NCc4ccccc4)ccc3N2)c(O)c2cccnc21 | IC50 [2]: 44 nM; EC50 [3]: 398 nM |
| 5.2 | NS(=O)(=O)Nc1ccc2c(c1)S(=O)(=O)NC(c1c(O)c3ccccc3n(NC3CCC3)c1=O)=N2 | IC50 [2]: 0.4 nM; EC50 [4]: 81 nM; EC50 [3]: 3 nM |
| 2.4 | CC(C)CCn1c(=O)c(C2=NS(=O)(=O)c3cc(NS(C)(=O)=O)ccc3N2)c(O)c2cccnc21 | IC50 [2]: 6 nM |
